# Activity calls are given as the source filed them. No cut-off for these calls is given here.
# Tests used:
# [1] = target: T1, Topoisomerase I (Bos taurus) (UniProt Q2HPH0); assay: Inhibition of calf thymus DNA topoisomerase 1 at 20 uM using pBR322 DNA as substrate after 30 mins by agarose gel electrophoresis method
# T1 sequence (whole entry): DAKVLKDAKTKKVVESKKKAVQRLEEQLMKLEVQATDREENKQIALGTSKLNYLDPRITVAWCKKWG
# [2] = tested on: Calf thymus DNA; assay: Binding affinity to calf thymus double stranded DNA at 10 uM by spectrofluorimetric method; type: nucleic-acid assay; details: Bos taurus
# [3] = tested on: Calf thymus DNA; assay: Binding affinity to calf thymus double stranded DNA assessed as hypochromicity at 10 uM by […] method; type: nucleic-acid assay; details: Bos taurus
# [4] = tested on: DU-145; assay: Antiproliferative activity against human DU145 cells after 48 hrs by MTT assay; type: functional, cell-based; details: DU-145, 48 h
# [5] = tested on: DU-145; assay: Induction of apoptosis in human DU145 cells assessed as early apoptotic cells at 2 uM after 48 hrs by annexin-V/FITC/propidium iodide staining-based FACS analysis (reference value: 3.61%); type: functional
# [6] = tested on: DU-145; assay: Cell cycle arrest in human DU145 cells assessed as accumulation at G2/M phase at 1 uM after 48 hrs by FACS analysis (reference value: 21.07%); type: functional
# [7] = tested on: DU-145; assay: Cell cycle arrest in human DU145 cells assessed as accumulation at G0/G1 phase at 2 uM after 48 hrs by FACS analysis (reference value: 53.60%); type: functional
# [8] = tested on: DU-145; assay: Cell cycle arrest in human DU145 cells assessed as accumulation at S phase at 1 uM after 48 hrs by FACS analysis (reference value: 16.22%); type: functional
# [9] = tested on: Calf thymus DNA; assay: Binding affinity to calf thymus double stranded DNA at 20 uM by CD spectroscopic method; type: nucleic-acid assay; details: Bos taurus
# [10] = tested on: DU-145; assay: Induction of apoptosis in human DU145 cells assessed as viable cells at 2 uM after 48 hrs by annexin-V/FITC/propidium iodide staining-based FACS analysis (reference value: 91.44%); type: functional; details: DU-145, 48 h, read-out: Activity
# [11] = tested on: DU-145; assay: Cell cycle arrest in human DU145 cells assessed as accumulation at sub-G1 phase at 1 uM after 48 hrs by FACS analysis (reference value: 7.71%); type: functional
# [12] = tested on: NIH3T3; assay: Antiproliferative activity against mouse NIH/3T3 cells after 48 hrs by MTT assay; type: functional, cell-based; details: NIH3T3, 48 h
# [13] = tested on: DU-145; assay: Cell cycle arrest in human DU145 cells assessed as accumulation at G2/M phase at 2 uM after 48 hrs by FACS analysis (reference value: 21.07%); type: functional
# [14] = tested on: A549; assay: Antiproliferative activity against human A549 cells after 48 hrs by MTT assay; type: functional, cell-based; details: A549, 48 h
# [15] = tested on: DU-145; assay: Cell cycle arrest in human DU145 cells assessed as accumulation at G0/G1 phase at 1 uM after 48 hrs by FACS analysis (reference value: 53.60%); type: functional
# [16] = tested on: MCF7; assay: Antiproliferative activity against human MCF7 cells after 48 hrs by MTT assay; type: functional, cell-based; details: MCF7, 48 h
# [17] = tested on: DNA; assay: Induction of Escherichia coli pBR322 DNA cleavage at 20 uM incubated in dark condition by agarose gel electrophoresis; type: nucleic-acid assay
# In short: (§1)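 pBR322 plasmid DNA was incubated with 20 µM ligand, either in the dark or under UV-light irradiation for 1 h. Products were separated by gel electrophoresis. Irradiated DNA solution alone served as the control.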
# [18] = tested on: DNA; assay: Induction of Escherichia coli pBR322 DNA cleavage at 20 uM incubated in presence of UV-light for 1 hr by agarose gel electrophoresis; type: nucleic-acid assay; in short: as §1
# [19] = tested on: DU-145; assay: Cell cycle arrest in human DU145 cells assessed as accumulation at S phase at 2 uM after 48 hrs by FACS analysis (reference value: 16.22%); type: functional
# [20] = tested on: HeLa; assay: Antiproliferative activity against human HeLa cells after 48 hrs by MTT assay; type: functional, cell-based
# [21] = tested on: Calf thymus DNA; assay: Binding affinity to calf thymus double stranded DNA at 25 uM by UV-vis spectroscopic method; type: nucleic-acid assay; details: Bos taurus
# [22] = tested on: DU-145; assay: Induction of apoptosis in human DU145 cells assessed as late apoptotic cells at 1 uM after 48 hrs by annexin-V/FITC/propidium iodide staining-based FACS analysis (reference value: 4.46%); type: functional
# [23] = tested on: DU-145; assay: Cell cycle arrest in human DU145 cells assessed as accumulation at sub-G1 phase at 2 uM after 48 hrs by FACS analysis (reference value: 7.71%); type: functional
# [24] = tested on: Calf thymus DNA; assay: Binding affinity to calf thymus double stranded DNA at 15 uM by ostwald viscometer; type: nucleic-acid assay; details: Bos taurus
# [25] = tested on: DU-145; assay: Induction of apoptosis in human DU145 cells assessed as necrotic cells at 1 uM after 48 hrs by annexin-V/FITC/propidium iodide staining-based FACS analysis (reference value: 0.49%); type: functional
# [26] = tested on: DU-145; assay: Induction of apoptosis in human DU145 cells assessed as late apoptotic cells at 2 uM after 48 hrs by annexin-V/FITC/propidium iodide staining-based FACS analysis (reference value: 4.46%); type: functional
# [27] = tested on: DU-145; assay: Induction of apoptosis in human DU145 cells assessed as necrotic cells at 2 uM after 48 hrs by annexin-V/FITC/propidium iodide staining-based FACS analysis (reference value: 0.49%); type: functional
# [28] = tested on: DU-145; assay: Induction of apoptosis in human DU145 cells assessed as early apoptotic cells at 1 uM after 48 hrs by annexin-V/FITC/propidium iodide staining-based FACS analysis (reference value: 3.61%); type: functional
# [29] = tested on: DU-145; assay: Induction of apoptosis in human DU145 cells assessed as viable cells at 1 uM after 48 hrs by annexin-V/FITC/propidium iodide staining-based FACS analysis (reference value: 91.44%); type: functional; details: DU-145, 48 h, read-out: Activity
# [30] = tested on: Calf thymus DNA; assay: Binding affinity to calf thymus double stranded DNA at 5 uM by ostwald viscometer; type: nucleic-acid assay; details: Bos taurus
SMILES,inhibition [1],Activity [2],Activity [3] [%],IC50 [4] [µM],Activity [5] [%],Activity [6] [%],Activity [7] [%],Activity [8] [%],Activity [9],viability at 2 µM [10] [%],Activity [11] [%],IC50 [12] [µM],Activity [13] [%],IC50 [14] [µM],Activity [15] [%],IC50 [16] [µM],Activity [17],Activity [18],Activity [19] [%],IC50 [20] [µM],further results
Cc1ccc(-c2nc(C(c3c[nH]c4ccc(Br)cc34)c3c[nH]c4ccc(Br)cc34)cc3c2[nH]c2ccccc23)cc1,Active,Active,10 to 12,1.86,32.76,22.04,15.92,16.37,Active,63.6,5.57,125,57.12,2.51,54.58,5.85,Not Active,Active,19.52,2.54,Activity [21]: Active; Activity [22]: 6.43%; Activity [23]: 6.05%; Activity [24]: Active; Activity [25]: 0.12%; Activity [26]: 3.12%; Activity [27]: 0.47%; Activity [28]: 6.43%; viability at 1 µM [29]: 87%
O=[N+]([O-])c1ccc2[nH]cc(C(c3cc4c([nH]c5ccccc54)c(-c4ccc(F)cc4)n3)c3c[nH]c4ccc([N+](=O)[O-])cc34)c2c1,Active,,,1.92,,,,,,,,64.2,,6.32,,14.4,Not Active,inactive,,12.8,
CCOc1ccc(-c2nc3cc(-c4nc5cc(N6CCN(C)CC6)ccc5[nH]4)ccc3[nH]2)cc1,,,,,,,,,,,,,,,,,,,,,Activity [30]: inactive
CC[n+]1c(-c2ccccc2)c2cc(N)ccc2c2ccc(N)cc21,,,,,,,,,,,,,,,,,,,,,Activity [30]: Active
Fc1ccc(-c2nc(C(c3c[nH]c4ccccc34)c3c[nH]c4ccccc34)cc3c2[nH]c2ccccc23)cc1,Active,Active,10 to 12,1.8,38.28,57.46,13.58,19.16,Active,55.5,6.91,140,62.86,2.04,15.15,8.5,Not Active,Active,17.41,3.25,Activity [21]: Active; Activity [22]: 6.55%; Activity [23]: 4.93%; Activity [24]: Active; Activity [25]: 0.23%; Activity [26]: 5.06%; Activity [27]: 1.14%; Activity [28]: 8.49%; viability at 1 µM [29]: 84.7%
